Source: ChEMBL document CHEMBL1124883, “Monophosphoric acid diesters of 7 beta-hydroxycholesterol and of pyrimidine nucleosides as potential antitumor agents: synthesis and preliminary evaluation of antitumor activity” (1990)

Assays:
[1] = Evaluated for median survival time against Kreb II murine sarcoma cells in female Swiss/OF1 mice after ip administration of 80 umol/kg per day; format: functional, Mus musculus
Summary of the method: (§1)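 Krebs II ascitic carcinoma, 1 × 10^6 cells in 0.25 mL 0.9% NaCl from donor mice with 8-10-day tumors, implanted ip into female Swiss/OF1 mice (20-25 g, six per group). Drugs were given in saline, water or aqueous suspension, 0.2 mL ip daily, starting 24 or 96 h post-implant. Saline controls.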

[2] = The percentage of increase in life span was determined; format: functional, Mus musculus; summary of the method: as §1
[3] = Evaluated for median survival time against Kreb II murine sarcoma cells in female Swiss/OF1 mice after ip administration of 84 uM/kg per day; format: functional, Mus musculus; summary of the method: as §1
Mus musculus = species: Mus musculus; assay: Complete recovery expressed as percent of animals surviving for more than 80 days was determined; format: functional; summary of the method: as §1
[4] = Evaluated for median survival time against Kreb II murine sarcoma cells in female Swiss/OF1 mice after ip administration of 80 uM/kg per day; format: functional, Mus musculus; summary of the method: as §1

Structure (SMILES): CC(C)CCCC(C)[C@H]1CC[C@H]2[C@@H]3[C@@H](O)C=C4C[C@@H](O)CC[C@]4(C)[C@H]3CC[C@]12C.O=c1ccn([C@@H]2O[C@H](CO)[C@@H](O)[C@H]2O)c(=O)[nH]1 (some centres undefined)
- Median survival time [1]: 21 days
- ILS [2]: 40%

Structure (SMILES): CC(C)CCCC(C)[C@H]1CCC2C3C(CC[C@@]21C)[C@@]1(C)CC[C@H](O)CC1=C[C@@H]3O (stereo in doubt; form 1)
- Median survival time [1]: 21 days
- ILS [2]: 40%

Structure (SMILES): CC(C)CCCC(C)[C@H]1CCC2C3C(CC[C@@]21C)[C@@]1(C)CC[C@H](O)CC1=C[C@@H]3O (stereo in doubt; form 2) [listing 1 of 2 here]
- Median survival time [3]: 42 days
- ILS [2]: 180%

Structure (SMILES): CC(C)CCCC(C)[C@H]1CCC2C3C(CC[C@@]21C)[C@@]1(C)CC[C@H](O)CC1=C[C@@H]3O (stereo in doubt; form 2) [listing 2 of 2 here]
- CR (Mus musculus): 30%

Structure (SMILES): O=c1[nH]c(=O)n([C@@H]2O[C@H](CO)[C@@H](O)[C@H]2O)cc1F [5-FLUOROURIDINE]
- Median survival time [4]: 29 days
- ILS [2]: 93%
